Measurements: ChEMBL document CHEMBL3097989, “Antimicrobial activity of de novo designed cationic peptides against multi-resistant clinical isolates” (Eur J Med Chem, 2014)

How the values were obtained:
Type in all cases: functional
[1] = system: Enterococcus faecium; assay: Antibacterial activity against Enterococcus faecium M2481 clinical isolate expressing vanB gene by microdilution test
Summary of the method: (§1)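 MIC by standard broth microdilution following CLSI recommendations, in Mueller Hinton broth supplemented with Ca²⁺ (20-25mg/L) and Mg²⁺ (10-12.5mg/L); peptides tested against a panel of multi-resistant clinical isolates plus ATCC reference strains.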

[2] = system: Pseudomonas aeruginosa; assay: Antibacterial activity against Pseudomonas aeruginosa M7712 clinical isolate expressing blaSPM gene by microdilution test
Summary of the method: (§2)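 MIC by standard broth microdilution following CLSI recommendations, in Mueller Hinton broth supplemented with Ca²⁺ (20-25 mg/L) and Mg²⁺ (10-12.5 mg/L); ATCC reference strains included in the panel.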

[3] = system: Enterococcus faecalis; assay: Antibacterial activity against Enterococcus faecalis M4449 clinical isolate expressing vanA gene by microdilution test; summary of the method: as §1
[4] = system: Staphylococcus saprophyticus; assay: Antibacterial activity against Staphylococcus saprophyticus M4070 clinical isolate expressing mecA gene by microdilution test; summary of the method: as §2
[5] = system: Acinetobacter sp.; assay: Antibacterial activity against Acinetobacter sp. M7489 clinical isolate expressing blaOXA-51 and blaTEM gene by microdilution test; summary of the method: as §1
[6] = system: Escherichia coli; assay: Antibacterial activity against Escherichia coli M7859 clinical isolate expressing blaCIT gene by microdilution test; summary of the method: as §1
[7] = system: Staphylococcus cohnii; assay: Antibacterial activity against Staphylococcus cohnii M6767 clinical isolate expressing mecA gene by microdilution test; summary of the method: as §2
[8] = system: Staphylococcus aureus; assay: Antibacterial activity against Staphylococcus aureus P28 clinical isolate expressing ermA gene by microdilution test; summary of the method: as §2
[9] = system: Staphylococcus aureus; assay: Antibacterial activity against Staphylococcus aureus P204 clinical isolate expressing ermA gene by microdilution test; summary of the method: as §2
[10] = system: Escherichia coli; assay: Antibacterial activity against Escherichia coli ATCC 25922 by microdilution test; summary of the method: as §1
[11] = system: Klebsiella pneumoniae; assay: Antibacterial activity against Klebsiella pneumoniae M9310 clinical isolate expressing blaCTX-M-2, blaTEM-1 and blaSHV-1 gene by microdilution test; summary of the method: as §1
[12] = system: Staphylococcus aureus; assay: Antibacterial activity against Staphylococcus aureus M4046 clinical isolate expressing mecA gene by microdilution test; summary of the method: as §2
[13] = system: Staphylococcus epidermidis; assay: Antibacterial activity against Staphylococcus epidermidis M2919 clinical isolate expressing mecA gene by microdilution test; summary of the method: as §2
[14] = system: Acinetobacter sp.; assay: Antibacterial activity against Acinetobacter sp. M5179 clinical isolate expressing blaOXA-51 gene by microdilution test; summary of the method: as §1
[15] = system: Pseudomonas aeruginosa; assay: Antibacterial activity against Pseudomonas aeruginosa M7907 clinical isolate expressing blaPER gene by microdilution test; summary of the method: as §2
[16] = system: Staphylococcus epidermidis; assay: Antibacterial activity against Staphylococcus epidermidis M2923 by microdilution test; summary of the method: as §2
[17] = system: Klebsiella pneumoniae; assay: Antibacterial activity against Klebsiella pneumoniae M9170 clinical isolate expressing blaOXA-GIII gene by microdilution test; summary of the method: as §1
[18] = system: Klebsiella pneumoniae; assay: Antibacterial activity against Klebsiella pneumoniae M11245 clinical isolate expressing blaKPC-2 and blaPER-2 gene by microdilution test; summary of the method: as §1
[19] = system: Escherichia coli; assay: Antibacterial activity against Escherichia coli M9209 clinical isolate expressing blaKPC-2 gene by microdilution test; summary of the method: as §1
[20] = system: Escherichia coli; assay: Antibacterial activity against Escherichia coli M9884 by microdilution test; summary of the method: as §1
[21] = system: Klebsiella pneumoniae; assay: Antibacterial activity against Klebsiella pneumoniae M1803 clinical isolate expressing blaPER-2, blaCTX-M-2, blaTEM-1, blaSHV and blaOXA-9 gene by microdilution test; summary of the method: as §1
[22] = system: Klebsiella pneumoniae; assay: Antibacterial activity against Klebsiella pneumoniae M5825 clinical isolate expressing blaGES-3 and blaCTX-M-2 gene by microdilution test; summary of the method: as §1
[23] = system: Enterococcus faecium; assay: Antibacterial activity against Enterococcus faecium PZAP95 by microdilution test; summary of the method: as §1
[24] = system: Enterococcus faecium; assay: Antibacterial activity against Enterococcus faecium M2664 clinical isolate expressing vanA gene by microdilution test; summary of the method: as §1
[25] = system: Escherichia coli; assay: Antibacterial activity against Escherichia coli PLCA1 clinical isolate expressing blaCTX-M-2 and blaTEM-1 gene by microdilution test; summary of the method: as §1
[26] = system: Staphylococcus haemolyticus; assay: Antibacterial activity against Staphylococcus haemolyticus M2976 clinical isolate expressing mecA gene by microdilution test; summary of the method: as §2
[27] = system: Acinetobacter sp.; assay: Antibacterial activity against Acinetobacter sp. M7978 clinical isolate expressing blaIMP-1 gene by microdilution test; summary of the method: as §1
[28] = system: Pseudomonas aeruginosa; assay: Antibacterial activity against Pseudomonas aeruginosa M7723 clinical isolate expressing blaKPC-2 gene by microdilution test; summary of the method: as §2
[29] = system: Acinetobacter sp.; assay: Antibacterial activity against Acinetobacter sp. M9665 clinical isolate expressing blaOXA-51 gene by microdilution test; summary of the method: as §1
[30] = system: Enterococcus faecalis; assay: Antibacterial activity against Enterococcus faecalis M6383 clinical isolate expressing vanA gene by microdilution test; summary of the method: as §1
[31] = system: Escherichia coli; assay: Antibacterial activity against Escherichia coli PNEU23 clinical isolate expressing blaOXA-GIII and blaTEM-1 gene by microdilution test; summary of the method: as §1
[32] = system: Enterococcus gallinarum; assay: Antibacterial activity against Enterococcus gallinarum M2685 clinical isolate expressing vanC1 and vanA gene by microdilution test; summary of the method: as §1
[33] = system: Escherichia coli; assay: Antibacterial activity against Escherichia coli M5306 clinical isolate expressing blaPER-2, blaCTX-M-2 and blaTEM-1 gene by microdilution test; summary of the method: as §1
[34] = system: Staphylococcus saprophyticus; assay: Antibacterial activity against Staphylococcus saprophyticus M2981 clinical isolate expressing mecA gene by microdilution test; summary of the method: as §2
[35] = system: Enterococcus faecalis; assay: Antibacterial activity against Enterococcus faecalis M6983 clinical isolate expressing vanA gene by microdilution test; summary of the method: as §1
[36] = system: Enterococcus faecalis; assay: Antibacterial activity against Enterococcus faecalis M6534 clinical isolate expressing vanB gene by microdilution test; summary of the method: as §1
[37] = system: Escherichia coli; assay: Antibacterial activity against Escherichia coli PCOS15 clinical isolate expressing blaPER-2 and blaTEM-1 gene by microdilution test; summary of the method: as §1
[38] = system: Klebsiella pneumoniae; assay: Antibacterial activity against Klebsiella pneumoniae M13540 clinical isolate expressing blaKPC-2 gene by microdilution test; summary of the method: as §1
[39] = system: Acinetobacter sp.; assay: Antibacterial activity against Acinetobacter sp. PFAV1 clinical isolate expressing blaOXA-51, blaOXA-58 and blaPER gene by microdilution test; summary of the method: as §1
[40] = system: Staphylococcus aureus; assay: Antibacterial activity against Staphylococcus aureus M2832 clinical isolate expressing mecA gene by microdilution test; summary of the method: as §2
[41] = system: Staphylococcus aureus; assay: Antibacterial activity against Staphylococcus aureus P239 clinical isolate expressing ermC gene by microdilution test; summary of the method: as §2
[42] = system: Pseudomonas aeruginosa; assay: Antibacterial activity against Pseudomonas aeruginosa M7525 clinical isolate expressing blaSPM gene by microdilution test; summary of the method: as §2
[43] = system: Pseudomonas aeruginosa; assay: Antibacterial activity against Pseudomonas aeruginosa PCOS12 by microdilution test; summary of the method: as §2
[44] = system: Staphylococcus warneri; assay: Antibacterial activity against Staphylococcus warneri M6823 clinical isolate expressing mecA gene by microdilution test; summary of the method: as §2
[45] = system: Klebsiella pneumoniae; assay: Antibacterial activity against Klebsiella pneumoniae M9885 clinical isolate expressing blaKPC-2 gene by microdilution test; summary of the method: as §1
[46] = system: Staphylococcus epidermidis; assay: Antibacterial activity against Staphylococcus epidermidis M2931 by microdilution test; summary of the method: as §2
[47] = system: Staphylococcus haemolyticus; assay: Antibacterial activity against Staphylococcus haemolyticus M3014 by microdilution test; summary of the method: as §2
[48] = system: Klebsiella pneumoniae; assay: Antibacterial activity against Klebsiella pneumoniae M9375 clinical isolate expressing blaCTX-M-2, blaTEM-1 and blaSHV-1 gene by microdilution test; summary of the method: as §1
[49] = system: Pseudomonas aeruginosa; assay: Antibacterial activity against Pseudomonas aeruginosa M5470 by microdilution test; summary of the method: as §2
[50] = system: Staphylococcus aureus; assay: Antibacterial activity against Staphylococcus aureus M6276 clinical isolate expressing ermA and lnuA gene by microdilution test; summary of the method: as §2
[51] = system: Enterococcus gallinarum; assay: Antibacterial activity against Enterococcus gallinarum M2723 clinical isolate expressing vanC1 and vanA gene by microdilution test; summary of the method: as §1
[52] = system: Enterococcus faecium; assay: Antibacterial activity against Enterococcus faecium M2304 clinical isolate expressing vanA gene by microdilution test; summary of the method: as §1

H-GLLKKWLKKWKEFKRIVGY-NH2 showed an MIC90 [1] of 16 µg/mL, an MIC90 [2] of 64 µg/mL and an MIC90 [3] of 128 µg/mL. For the same substance, the MIC90 [4] was 32 µg/mL, the MIC90 [5] was 16 µg/mL and the MIC90 [6] was 32 µg/mL. For the same substance, the MIC90 [7] was 16 µg/mL, the MIC90 [8] was 64 µg/mL and the MIC90 [9] was 64 µg/mL. The MIC90 [10] was 32 µg/mL, the MIC90 [11] was 16 µg/mL and the MIC90 [12] was 128 µg/mL. For the same substance, the MIC90 [13] was 16 µg/mL, the MIC90 [14] was 32 µg/mL and the MIC90 [15] was 64 µg/mL. For the same substance, the MIC90 [16] was 16 µg/mL, the MIC90 [17] was 32 µg/mL and the MIC90 [18] was 16 µg/mL. For the same substance, the MIC90 [19] was 64 µg/mL, the MIC90 [20] was 32 µg/mL and the MIC90 [21] was 32 µg/mL. For the same substance, the MIC90 [22] was 8 µg/mL, the MIC90 [23] was 16 µg/mL and the MIC90 [24] was 8 µg/mL. The MIC90 [25] was 64 µg/mL, the MIC90 [26] was 8 µg/mL and the MIC90 [27] was 8 µg/mL. It also gave an MIC90 [28] of 64 µg/mL, an MIC90 [29] of 32 µg/mL and an MIC90 [30] of 128 µg/mL. It also gave an MIC90 [31] of 32 µg/mL, an MIC90 [32] of 16 µg/mL and an MIC90 [33] of 4 µg/mL. The MIC90 [34] was 8 µg/mL, the MIC90 [35] was 128 µg/mL and the MIC90 [36] was 256 µg/mL. It also gave an MIC90 [37] of 64 µg/mL, an MIC90 [38] of 16 µg/mL and an MIC90 [39] of 16 µg/mL. It also gave an MIC90 [40] of 128 µg/mL, an MIC90 [41] of 64 µg/mL and an MIC90 [42] of 64 µg/mL. The MIC90 [43] was 64 µg/mL, the MIC90 [44] was 8 µg/mL and the MIC90 [45] was 64 µg/mL. For the same substance, the MIC90 [46] was 16 µg/mL, the MIC90 [47] was 8 µg/mL and the MIC90 [48] was 64 µg/mL. The MIC90 [49] was 64 µg/mL, the MIC90 [50] was 128 µg/mL and the MIC90 [51] was 32 µg/mL. The MIC90 [52] was 16 µg/mL.
